beta cell repl = induces beta-cell replication in MIN6 cells | MIN6 cells proliferation, ATPlite luminescence, 48 h; cells starved in 0.2% serum; 100% = growth in 10% serum | 0.29% of 330,000 active | proliferation, % at 10 µM;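 active = compounds whose signal lies at least 3.5 SD above the mean of all wells on their plate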;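 also: 0% = DMSO-treated cells in low-serum medium and 100% = 10% serum control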
T cell HTS = T cell immune modulators affecting CD8 T cell-vesicle binding | 0.068% of 330,000 active | response (vesicle binding), % at 7 µM | AID 2052 | 2C CD8+ T cell-vesicle binding, flow cytometry; active compounds read low;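 active = response, share of CD8 T cells binding vesicles, and their 90th percentile fluorescence all below set limits, cut at about 80% in these data, passing the limit was not always enough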;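 also: values below 100% mean blocked vesicle binding to the CD8+ T cells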
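Also added: QL9-peptide-loaded Drosophila micro-vesicles bearing Ld, ICAM-1 and B7-1; Test system: purified 2C TCR transgenic mouse naive CD8+ T cells; Measured by: cytometric PE anti-B7-1 and Alexa647 anti-CD8 signals after 1% paraformaldehyde fixation; Timing: binding step 1.5 h, 37 °C, antibody labelling 20 min, ice.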
Arr AP2 block = blocks beta-arrestin peptide binding to AP2 adaptin; inhibition, % at 10 µM; FITC-arrestin peptide / GST-AP2 beads, flow cytometry; AP2 beta2 appendage carries R879A mutation; 0.31% of 340,000 active;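 active = inhibition above a set limit, near 3 SD of compounds lacking own fluorescence, cut at about 54% in these data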;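 also: plate controls were DMSO wells for no effect and 5 µM unlabelled arrestin peptide for full effect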
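System: GST-AP2 R879A bound to glutathione beads, E. coli-expressed. Also added: 50 nM FITC-arrestin peptide. Schedule: compound with beads 12 min RT, then probe 1 h RT. Signal: bead flow cytometry, FITC channel. Read-out basis: percent response.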
NTR1 agonist = agonists of human neurotensin receptor NTR1 | NTR1-U2OS beta-arrestin-GFP spot imaging, agonist mode | activation, % at 20 µM | 0.17% of 330,000 active | AID 493036;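 active = activation at or above 40% of the spot to cytoplasm intensity ratio, with at least 20 cells analyzed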;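 also: 0% = DMSO without peptide and 100% = 100 nM NTR1 peptide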
Target sequence (P30989 whole entry, looked up): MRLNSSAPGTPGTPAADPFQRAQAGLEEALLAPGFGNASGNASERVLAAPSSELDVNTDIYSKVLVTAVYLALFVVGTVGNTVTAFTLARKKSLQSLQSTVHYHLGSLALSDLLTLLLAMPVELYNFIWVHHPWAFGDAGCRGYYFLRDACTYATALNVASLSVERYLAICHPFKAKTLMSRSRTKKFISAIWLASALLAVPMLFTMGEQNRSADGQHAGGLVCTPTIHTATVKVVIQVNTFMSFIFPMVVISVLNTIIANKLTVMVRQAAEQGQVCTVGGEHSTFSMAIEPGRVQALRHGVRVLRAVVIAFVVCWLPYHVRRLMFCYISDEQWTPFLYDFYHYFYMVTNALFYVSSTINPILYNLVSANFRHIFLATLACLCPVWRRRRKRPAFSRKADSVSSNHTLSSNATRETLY
XiGFP reactiv = reactivates the inactive X chromosome in mouse fibroblasts. activation, % at 7.58 µM. 0.055% of 360,000 active. XiGFP mouse fibroblasts, % GFP-positive cells imaging, 3 d; cells co-treated with 5-aza-dC sensitizer; scaled so ellipticine positive control = 100%;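 active = mean normalized replicate activation at least 10% and every replicate at or above 10%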;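 also: 0% = median of on-plate neutral control wells and 100% = ellipticine 6 µM median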
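System: XiGFP fibroblasts, SV40-immortalized. Medium: DMEM plus 5-aza-dC sensitizer. Doses: single point. Timing: 3 d treatment, 15 min room-temperature fixation. Control set: ellipticine 6 µM.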
V-ATPase pH = regulators of yeast V-ATPase proton transport | S. cerevisiae, pHLuorin cytosolic pH fluorescence | response, % at 10 µM | 0.37% of 350,000 active; in the data active = response mostly above about 7.3%, no sharp cut-off; inactive = mostly below about 5.4%; also: actives read high
* hit, by the source's call; x = not tested or not shown. Compounds with a hit are over-represented: about 0.89% of the library has one in this group of screens.

SMILES | beta cell repl | T cell HTS | Arr AP2 block | NTR1 agonist | XiGFP reactiv | V-ATPase pH
CO[C@H]1CN(C)C(=O)c2ccc(NC(=O)C3CC3)cc2OC[C@H](C)N(Cc2cccnc2)C[C@H]1C | x | x | x | x | 0.0 | x
COc1ccc(S(=O)(=O)Nc2ccc3c(c2)C(=O)N([C@@H](C)CO)C[C@H](C)[C@@H](CN(C)S(=O)(=O)c2ccc(OC)cc2)O3)cc1 | x | x | x | x | 0.1 | x
O=[N+]([O-])c1ccc2nc(N3CCCC3)sc2c1 | -1.2 | 237.9 | -30.2 | 2.2 | 0.0 | 2.4
Cc1noc(C)c1NC(=O)N[C@@H]1CC[C@@H](CC(=O)Nc2ccc(-c3ccccc3)cc2)O[C@@H]1CO | x | x | x | x | 0.3 | x
C=CCOc1ccccc1C(=O)/C=C1/C(=O)Nc2ccccc21 | -6.9 | 151.2 | -7.8 | 50.4* | 0.3 | -6.1
O=C(NC1CCS(=O)(=O)C1)c1cccnc1 (centres undefined) | -2.2 | 27.4* | x | 3.1 | x | x
C[C@@H]1CN([C@@H](C)CO)C(=O)Cc2cc(NC(=O)c3ccncc3)ccc2O[C@@H]1CN(C)C | x | x | x | x | 0.8 | x
C=CCc1ccc(OCCOCCOc2ccc(C)cc2[N+](=O)[O-])c(OC)c1 | -0.5 | 425.4 | 2.1 | 4.2 | x | -2.6
O=C(NC1CCN(C(=O)Nc2cccc(Cl)c2)CC1)C1CCCCC1 | -1.8 | 245.9 | 5.1 | -1.0 | 0.0 | 15.1*
COc1cccc(/C=C2\C(=O)N(c3cccc(C)c3)C(=O)c3ccccc32)c1 | -5.7 | 228.8 | -3.4 | 3.1 | 0.0 | 1.1
CCN1CCc2c(sc(NC(=O)c3ccc4ccccc4c3)c2C(N)=O)C1 | -7.2 | 283.2 | 12.7 | 0.5 | 38.1* | -1.4
COc1ccc(C[C@@H]2CCn3nncc3COC[C@@H](CC(C)C)NC2=O)cc1 | x | x | x | x | 0.0 | x
Nc1[nH]c2cc([N+](=O)[O-])ccc2c1-c1ccccn1 | -4.5 | 324.6 | -25.7 | -2.6 | 100.4* | -0.5
Cc1cc(C)cc(NC(=S)N2CCC(NC(=O)C3CC3)CC2)c1 | -0.8 | 396.7 | 11.8 | -0.3 | 0.1 | 14.9*
O=c1ccc2cc3c([nH]c4ccc(Br)cc43)oc-2c1O | -3.6 | 535.1 | 71.7* | 1.2 | x | 0.4
CCN1CCN(S(=O)(=O)c2ccc(C(=O)Nc3sc4c(c3C(N)=O)CCN(CC)C4)cc2)CC1 | 5.9 | 234.7 | 1.8 | -1.2 | 53.8* | -3.3
CC(=O)Oc1cc(O)c2c(=O)c(OC(C)=O)c(-c3ccc(OC(C)=O)c(OC(C)=O)c3)oc2c1 | -4.3 | 65.3* | 8.9 | 13.6 | x | 2.2
COC(=O)CN(n1cnnc1)S(=O)(=O)c1ccccc1Cl | -1.3 | 66.6* | -2.8 | 0.2 | x | 1.6
O=C(CSc1n[nH]c(=O)[nH]c1=O)c1ccc(Cl)cc1Cl | -1.7 | 45.4 | 2.1 | 0.7 | 0.2 | -3.6
CCCN1C[C@@H](C)[C@H](OC)CN(C)C(=O)c2ccc(NC(=O)c3cccc(F)c3)cc2OC[C@@H]1C | x | x | x | x | 0.1 | x
Cn1c(OCc2ccco2)nc2c1c(=O)n(Cc1ccc(Cl)c(Cl)c1)c(=O)n2C | 4.0 | 256.6 | 80.6* | 2.4 | x | -0.7
COc1ccc(O)c(CN2CCC(n3nccc3NC(=O)CCOc3ccccc3)CC2)c1 | -0.9 | 278.8 | 11.6 | 0.8 | 0.1 | -4.6
CC(C)NC(=O)Nc1cccc2c1O[C@H](CN(C)C(=O)Nc1cccc3ccccc13)[C@@H](C)CN([C@@H](C)CO)C2=O | x | x | x | x | 0.5 | x
CC1(C)CCN2CCC(C)(C)c3c(O)ccc1c32 | -5.0 | 180.5 | 6.3 | -2.9 | 80.1* | -0.2
O=C(C[C@H]1C=C[C@H](NC(=O)CN2CCOCC2)[C@H](CO)O1)NC1CCC1 | x | x | x | x | -1.3 | x
CC1CCCC(C)N1CCNC(=O)CCc1nnc2n(Cc3ccccc3)c(=O)c3ccccc3n12 (centres undefined) | -2.1 | 0.0* | 0.1 | 1.9 | 0.0 | -0.2
CO[C@H]1CN(C)C(=O)c2ccc(NC(=O)CC(F)(F)F)cc2OC[C@H](C)N(C(C)=O)C[C@@H]1C | x | x | x | x | 0.0 | x
